Assay results as given in ChEMBL document CHEMBL4350976, “Sequence modification of heptapeptide selected by phage display as homing device for HT-29 colon cancer cells to improve the anti-tumour activity of drug delivery systems” (Eur J Med Chem, 2019).
Where a SMILES comes first, the peptide text is derived from it. The star is where a group is joined. X1 = COc1cccc2c1C(=O)c1c(O)c3c(c(O)c1C2=O)C[C@@](O)(/C(C)=N/OCC(=O)*)C[C@@H]3O[C@H]1C[C@H](N)[C@H](O)[C@H](C)O1

Tests used:
[1] = Stability in serum free medium at 30 uM incubated for 3 hrs by LC/MS analysis
Summary of the method: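 Conjugates (30 μM) were incubated at 37 °C in serum-free medium. Samples were taken at 0 and 3 h, quenched with acetic acid, lyophilised, desalted on C18 spin columns and analysed by LC-MS.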

[2] = test system: HT-29; test: Cytostatic activity against human HT-29 cells preincubated for 24 hrs under serum free condition followed by compound washout and further incubation for 48 hrs in presence of serum by MTT assay; type: functional, cell-based
Summary of the method: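 HT-29 cells were exposed to the compound for 24 h, washed, and kept a further 48 h. Viability was read by MTT. Absorbances were normalized to untreated controls and fitted by nonlinear regression to dose-response curves to give IC50.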

[3] = Drug uptake in human HT-29 cells assessed as increase in fluorescence intensity at 25 uM incubated for 3 hrs by flow cytometry; type: ADME, cell-based; settings: ht-29, 3 h
[4] = Retention time of the compound using 0.1% TFA in water and 0.1% TFA in acetonitrile-water (80:20 v/v) as eluents by RP-HPLC analysis; type: physicochemical
Summary of the method: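 Analytical RP-HPLC. Eluent A was 0.1% TFA in water and eluent B was 0.1% TFA in acetonitrile-water (80:20, v/v). Gradient: 0% B held to 5 min, then to 90% B at 50 min. Flow 1 mL/min, detection at 220 nm. The column was a Phenomenex Aeris Peptide XB-C18 (250×4.6 mm, 3.6 μm) or a Nucleosil C18 (5 μm, 100 Å, 250×4.6 mm), depending on the conjugate series.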

[5] = Aqueous solubility of compound in water; type: physicochemical; settings: buffer
[6] = Drug uptake in cytoplasm of living human HT-29 cells at 50 uM after 90 mins by fluorescence based confocal microscopic analysis; type: ADME, subcellular; settings: ht-29, 1.5 h
Summary of the method: (§1)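 HT-29 cells were incubated with 50 µM compound in RPMI for 90 min. Imaging was by confocal microscopy, with Dau detected at 550–600 nm emission.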

[7] = Drug uptake in nucleus of dead human HT-29 cells at 50 uM after 90 mins by fluorescence based confocal microscopic analysis; type: ADME, subcellular; settings: ht-29, 1.5 h; summary of the method: as §1
[8] = Stability in 2.5% fetal bovine serum containing medium at 30 uM measured after 24 hrs by LC/MS analysis; type: ADME, cell-free, Bos taurus; settings: cattle
Summary of the method: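 Conjugates (30 μM) were incubated at 37 °C in medium containing 2.5% FBS. Samples were taken at 0, 3, 6 and 24 h, quenched with acetic acid, lyophilised, desalted on C18 spin columns and analysed by LC-MS. Cleavage products were identified by mass.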

[9] = test system: U-87 MG; test: Cytostatic activity against human U87 cells preincubated for 24 hrs under serum free condition followed by compound washout and further incubation for 48 hrs in presence of serum by MTT assay; type: functional, cell-based, U-87MG ATCC
Summary of the method: (§2)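 Cells were grown at 37 °C in 5% CO2 in medium with 10% heat-inactivated FBS (20% for OVCAR-3) plus penicillin/streptomycin. The medium was RPMI-1640 for most lines, DMEM for U-87 MG and MRC-5, and IMDM for PE/CA-PJ lines. Seeding was 3×10^3–10×10^3 cells per well. Cells had 24 h compound exposure, a wash, and 48 h further culture. Read-out was MTT, normalized to untreated cells and fitted by nonlinear regression for IC50.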

[10] = test system: MCF7; test: Cytostatic activity against human MCF7 cells preincubated for 24 hrs under serum free condition followed by compound washout and further incubation for 48 hrs in presence of serum by MTT assay; type: functional, cell-based; summary of the method: as §2
[11] = test system: MDA-MB-231; test: Cytostatic activity against human MDA-MB-231 cells preincubated for 24 hrs under serum free condition followed by compound washout and further incubation for 48 hrs in presence of serum by MTT assay; type: functional, cell-based; summary of the method: as §2
[12] = test system: 4T1; test: Cytostatic activity against mouse 4T1 cells preincubated for 24 hrs under serum free condition followed by compound washout and further incubation for 48 hrs in presence of serum by MTT assay; type: functional, cell-based; summary of the method: as §2
[13] = test system: HCT-116; test: Cytostatic activity against human HCT116 cells preincubated for 24 hrs under serum free condition followed by compound washout and further incubation for 48 hrs in presence of serum by MTT assay; type: functional, cell-based; summary of the method: as §2
[14] = test system: WiDr; test: Cytostatic activity against human WiDr cells preincubated for 24 hrs under serum free condition followed by compound washout and further incubation for 48 hrs in presence of serum by MTT assay; type: functional, cell-based; summary of the method: as §2
[15] = test system: CT26.WT; test: Cytostatic activity against mouse CT26.WT cells preincubated for 24 hrs under serum free condition followed by compound washout and further incubation for 48 hrs in presence of serum by MTT assay; type: functional, cell-based; summary of the method: as §2
[16] = test system: HepG2; test: Cytostatic activity against human HepG2 cells preincubated for 24 hrs under serum free condition followed by compound washout and further incubation for 48 hrs in presence of serum by MTT assay; type: functional, cell-based; summary of the method: as §2
[17] = test system: A549; test: Cytostatic activity against human A549 cells preincubated for 24 hrs under serum free condition followed by compound washout and further incubation for 48 hrs in presence of serum by MTT assay; type: functional, cell-based; summary of the method: as §2
[18] = test system: NCI-H1650; test: Cytostatic activity against human NCI-H1650 cells preincubated for 24 hrs under serum free condition followed by compound washout and further incubation for 48 hrs in presence of serum by MTT assay; type: functional, cell-based; summary of the method: as §2
[19] = test system: NCI-H1975; test: Cytostatic activity against human NCI-H1975 cells preincubated for 24 hrs under serum free condition followed by compound washout and further incubation for 48 hrs in presence of serum by MTT assay; type: functional, cell-based; summary of the method: as §2
[20] = test system: A2058; test: Cytostatic activity against human A2058 cells preincubated for 24 hrs under serum free condition followed by compound washout and further incubation for 48 hrs in presence of serum by MTT assay; type: functional, cell-based; summary of the method: as §2
[21] = Cytostatic activity against human M24 cells preincubated for 24 hrs under serum free condition followed by compound washout and further incubation for 48 hrs in presence of serum by MTT assay; type: functional, cell-based; summary of the method: as §2
[22] = Cytostatic activity against human WM983B cells preincubated for 24 hrs under serum free condition followed by compound washout and further incubation for 48 hrs in presence of serum by MTT assay; type: functional, cell-based; summary of the method: as §2
[23] = test system: B16; test: Cytostatic activity against mouse B16 cells preincubated for 24 hrs under serum free condition followed by compound washout and further incubation for 48 hrs in presence of serum by MTT assay; type: functional, cell-based; summary of the method: as §2
[24] = Cytostatic activity against human PE/CA-PJ15 cells preincubated for 24 hrs under serum free condition followed by compound washout and further incubation for 48 hrs in presence of serum by MTT assay; type: functional, cell-based; summary of the method: as §2
[25] = Cytostatic activity against human PECAPJ41 cells preincubated for 24 hrs under serum free condition followed by compound washout and further incubation for 48 hrs in presence of serum by MTT assay; type: functional, cell-based; summary of the method: as §2
[26] = test system: OVCAR-3; test: Cytostatic activity against human OVCAR3 cells preincubated for 24 hrs under serum free condition followed by compound washout and further incubation for 48 hrs in presence of serum by MTT assay; type: functional, cell-based; summary of the method: as §2
[27] = test system: PANC-1; test: Cytostatic activity against human PANC1 cells preincubated for 24 hrs under serum free condition followed by compound washout and further incubation for 48 hrs in presence of serum by MTT assay; type: functional, cell-based; summary of the method: as §2
[28] = test system: DU-145; test: Cytostatic activity against human DU145 cells preincubated for 24 hrs under serum free condition followed by compound washout and further incubation for 48 hrs in presence of serum by MTT assay; type: functional, cell-based; summary of the method: as §2
[29] = test system: PC-3; test: Cytostatic activity against human PC3 cells preincubated for 24 hrs under serum free condition followed by compound washout and further incubation for 48 hrs in presence of serum by MTT assay; type: functional, cell-based; summary of the method: as §2
[30] = test system: MRC5; test: Cytostatic activity against human MRC5 cells preincubated for 24 hrs under serum free condition followed by compound washout and further incubation for 48 hrs in presence of serum by MTT assay; type: ADME, cell-based; summary of the method: as §2
[31] = Drug uptake in nucleus of human HT-29 cells assessed as increase in fluorescence at 50 uM after 90 mins by fluorescence based confocal microscopic analysis; type: ADME, subcellular; settings: ht-29, 1.5 h; summary of the method: as §1
[32] = test system: HT-29; test: Antitumor activity against human HT-29 cells xenografted in SCID mouse assessed as tumor growth inhibition by measuring decrease in tumor weight at 1 mg/kg, ip administered once a week (on day 13 and 20) starting from 13 days post inoculation measured at day 23 post inoculation relative to control; type: functional; settings: HT-29, ip
[33] = Toxicity in SCID mouse xenografted with human HT-29 cells assessed as body weight loss at 1 mg/kg, ip administered once a week (on day 13 and 20) starting from 13 days post inoculation measured upto 23 days post inoculation; type: organism-based; settings: in vivo
[34] = Toxicity in SCID mouse xenografted with human HT-29 cells assessed as animal death at 1 mg/kg, ip administered once a week (on days 13 and 20) starting from 13 days post inoculation measured upto 23 days post inoculation; type: organism-based; settings: in vivo
[35] = test system: HT-29; test: Antitumor activity against human HT-29 cells xenografted in SCID mouse assessed as decrease in number of Ki-67 positive cells measured as proliferation index at 1 mg/kg, ip administered once a week (on days 13 and 20) starting from 13 days post inoculation measured at day 23 post inoculation by KI-67-staining based light microscopic analysis (reference value: 100%); type: functional; design: scale not given: the % may be the effect or the level left
Summary of the method: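 Tumours from the SCID HT-29 orthotopic study were formalin-fixed and paraffin-embedded, cut at 2 µm, and given citrate pH 6 retrieval at 98 °C for 40 min. They were stained with anti-human Ki-67 (1:40, 1 h RT), then a biotinylated link, HRP polymer and AEC. Ki-67+ cells were counted in 5 fields per tumour at 40× magnification. The proliferation index is the % positive cells.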

[36] = test system: HT-29; test: Antitumor activity against human HT-29 cells xenografted in SCID mouse assessed as tumor growth inhibition by measuring decrease in tumor growth at 1 mg/kg, ip administered once per week for 2 times starting from 13 days post inoculation measured at day 23 post inoculation; settings: HT-29, ip

COc1cccc2c1C(=O)c1c(O)c3c(c(O)c1C2=O)C[C@@](O)(/C(C)=N/OCC(=O)N[C@@H](CC(C)C)C(=O)N[C@@H](CCCNC(=N)N)C(=O)N[C@@H](CCCNC(=N)N)C(=O)N[C@@H](Cc1ccc(O)cc1)C(=O)N[C@H](C(=O)N[C@@H](Cc1cnc[nH]1)C(=O)N[C@@H](CC(C)C)C(=O)N[C@@H](CO)C(=O)N[C@@H](Cc1ccc(O)cc1)C(=O)N[C@@H](C)C(=O)N[C@H](C(N)=O)[C@@H](C)O)C(C)C)C[C@@H]3O[C@H]1C[C@H](N)[C@H](O)[C@H](C)O1 (X1-LRRYVHLSYAT-NH2)
Stability [1]: Stable | IC50 [2]: 24800 nM | Drug uptake [3]: Active | Retention_time [4]: 28.9 min | solubility [5]: Soluble | Drug uptake [6]: Active | Drug uptake [7]: Active | Stability [8]: Stable

COc1cccc2c1C(=O)c1c(O)c3c(c(O)c1C2=O)C[C@@](O)(C(C)=O)C[C@@H]3O[C@H]1C[C@H](N)[C@H](O)[C@H](C)O1 [DAUNORUBICIN]
IC50 [9]: 27.9 nM | IC50 [10]: 286 nM | IC50 [11]: 52.9 nM | IC50 [12]: 40.8 nM | IC50 [13]: 127 nM | IC50 [2]: 203 nM | IC50 [14]: 240 nM | IC50 [15]: 126 nM | IC50 [16]: 21.3 nM | IC50 [17]: 68.2 nM | IC50 [18]: 47.5 nM | IC50 [19]: 13.3 nM | IC50 [20]: 33.3 nM | IC50 [21]: 93.6 nM | IC50 [22]: 44.3 nM | IC50 [23]: 8.9 nM | IC50 [24]: 26.7 nM | IC50 [25]: 25.8 nM | IC50 [26]: 473 nM | IC50 [27]: 467 nM | IC50 [28]: 24.5 nM | IC50 [29]: 26 nM | IC50 [30]: 255 nM | Drug uptake [31]: Active | inhibition in vivo at 1 mg/kg [32]: 84% | Activity [33]: Toxic | Activity [34]: Toxic | Activity [35]: 94% | inhibition in vivo at 1 mg/kg [36]: 30%
